In ChEMBL document CHEMBL5143539, “Synthesis and evaluation of dual-action kanglemycin-fluoroquinolone hybrid antibiotics” (Bioorg Med Chem Lett, 2022):
Values after ≈ are worked out from the molar mass of the structure shown.

What was measured:
[1] = system: Escherichia coli; assay: Antibacterial activity against Escherichia coli assessed as inhibition of bacterial growth; assay type: functional
Method in brief: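 Run in duplicate, with the same result obtained in each trial.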

[2] = system: Staphylococcus aureus; assay: Antibacterial activity against rifampicin resistant Staphylococcus aureus harboring RpoBH481Y mutant assessed as inhibition of bacterial growth; assay type: functional
[3] = system: Staphylococcus aureus; assay: Antibacterial activity against Staphylococcus aureus harboring RpoBH481Y/ParCS80F/GyrAS84L triple mutant assessed as inhibition of bacterial growth; assay type: functional
[4] = system: Staphylococcus aureus; assay: Antibacterial activity against ciprofloxacin resistant Staphylococcus aureus harboring ParCS80F and GyrAS84L double mutant assessed as inhibition of bacterial growth; assay type: functional
[5] = system: Staphylococcus aureus; assay: Antibacterial activity against wild type Staphylococcus aureus assessed as inhibition of bacterial growth; assay type: functional
[6] = system: HEK293; assay: Cytotoxicity against HEK293 cells; assay type: toxicity, cell-based, Homo sapiens

| Structure (SMILES) | MIC [1] [µg/mL] | MIC [2] [µg/mL] | MIC [3] [µg/mL] | MIC [4] [µg/mL] | MIC [5] [µg/mL] | IC50 [6] [µg/mL] |
| --- | --- | --- | --- | --- | --- | --- |
| CC(=O)O[C@H]1[C@H](C)[C@H](O)[C@H](C)[C@@H](O)[C@@H](C(C)OC(=O)C(C)(C)CC(=O)O)/C=C/C=C(/C)C(=O)NC2=CC(=O)c3c(c(O)c(C)c4c3C(=O)[C@@](C)(O/C=C/[C@H](O[C@H]3C[C@@H]5OCO[C@@H]5[C@@H](C)O3)[C@H]1C)O4)C2=O (some centres undefined) | > 64 | > 64 | > 64 | 0.25 (≈ 0.255 µM) | 0.25 (≈ 0.255 µM) |  |
| CC(=O)O[C@H]1[C@H](C)[C@H](O)[C@H](C)[C@@H](O)[C@@H](C(C)OC(=O)C(C)(C)CC(=O)N[C@@H]2CCCCN(c3c(F)cc4c(=O)c(C(=O)O)cn(C5CC5)c4c3Cl)C2)/C=C/C=C(/C)C(=O)NC2=CC(=O)c3c(c(O)c(C)c4c3C(=O)[C@@](C)(O/C=C/[C@H](O[C@H]3C[C@@H]5OCO[C@@H]5[C@@H](C)O3)[C@H]1C)O4)C2=O (some centres undefined) | > 64 | 16 (≈ 11.8 µM) | > 64 | 16 (≈ 11.8 µM) | 16 (≈ 11.8 µM) | > 64 |
| CC(=O)O[C@H]1[C@H](C)[C@H](O)[C@H](C)[C@@H](O)[C@@H](C(C)OC(=O)C(C)(C)CC(=O)O)/C=C/C=C(/C)C(=O)Nc2c3oc4cc(NC5(c6c(F)cc7c(=O)c(C(=O)O)cn8c7c6OC[C@@H]8C)CC5)cc(O)c4nc-3c3c4c(c(C)c(O)c3c2=O)O[C@](C)(O/C=C/[C@H](O[C@H]2C[C@@H]3OCO[C@@H]3[C@@H](C)O2)[C@H]1C)C4=O (some centres undefined) | 4 (≈ 2.85 µM) | 32 (≈ 22.8 µM) | > 64 | 8 (≈ 5.7 µM) | 8 (≈ 5.7 µM) | > 64 |
| CC(=O)O[C@H]1[C@H](C)[C@H](O)[C@H](C)[C@@H](O)[C@@H](C(C)OC(=O)C(C)(C)CC(=O)NC2(c3c(F)cc4c(=O)c(C(=O)O)cn5c4c3OC[C@@H]5C)CC2)/C=C/C=C(/C)C(=O)NC2=CC(=O)c3c(c(O)c(C)c4c3C(=O)[C@@](C)(O/C=C/[C@H](O[C@H]3C[C@@H]5OCO[C@@H]5[C@@H](C)O3)[C@H]1C)O4)C2=O (some centres undefined) | > 64 | > 64 | > 64 | 8 (≈ 6.24 µM) | 8 (≈ 6.24 µM) | > 64 |
| COc1c(N2CCN(C(=O)CC(C)(C)C(=O)OC(C)[C@H]3/C=C/C=C(/C)C(=O)NC4=CC(=O)c5c(c(O)c(C)c6c5C(=O)[C@@](C)(O/C=C/[C@H](O[C@H]5C[C@@H]7OCO[C@@H]7[C@@H](C)O5)[C@@H](C)[C@@H](OC(C)=O)[C@H](C)[C@H](O)[C@H](C)[C@H]3O)O6)C4=O)C(C)C2)c(F)cc2c(=O)c(C(=O)O)cn(C3CC3)c12 (some centres undefined) | > 64 | > 64 | > 64 | 32 (≈ 23.9 µM) | 64 (≈ 47.8 µM) | 21 (≈ 15.7 µM) |
| CC(=O)O[C@H]1[C@H](C)[C@H](O)[C@H](C)[C@@H](O)[C@@H](C(C)OC(=O)C(C)(C)CC(=O)O)/C=C/C=C(/C)C(=O)Nc2c3oc4cc(N5CCN(c6cc7c(cc6F)c(=O)c(C(=O)O)cn7C6CC6)CC5)cc(O)c4nc-3c3c4c(c(C)c(O)c3c2=O)O[C@](C)(O/C=C/[C@H](O[C@H]2C[C@@H]3OCO[C@@H]3[C@@H](C)O2)[C@H]1C)C4=O (some centres undefined) | 8 (≈ 5.65 µM) | 32 (≈ 22.6 µM) | > 64 | 0.5 (≈ 0.353 µM) | 0.5 (≈ 0.353 µM) | > 64 |
| CC(=O)O[C@H]1[C@H](C)[C@H](O)[C@H](C)[C@@H](O)[C@@H](C(C)OC(=O)C(C)(C)CC(=O)N2Cc3cc(-c4ccc5c(=O)c(C(=O)O)cn(C6CC6)c5c4OC(F)F)ccc3[C@H]2C)/C=C/C=C(/C)C(=O)NC2=CC(=O)c3c(c(O)c(C)c4c3C(=O)[C@@](C)(O/C=C/[C@H](O[C@H]3C[C@@H]5OCO[C@@H]5[C@@H](C)O3)[C@H]1C)O4)C2=O (some centres undefined) | > 64 | 16 (≈ 11.5 µM) | > 64 | 8 (≈ 5.75 µM) | 8 (≈ 5.75 µM) | 19 (≈ 13.7 µM) |
| CC(=O)O[C@H]1[C@H](C)[C@H](O)[C@H](C)[C@@H](O)[C@@H](C(C)OC(=O)C(C)(C)CC(=O)N[C@H]2[C@@H]3CN(c4nc5c(cc4F)c(=O)c(C(=O)O)cn5-c4ccc(F)cc4F)C[C@@H]32)/C=C/C=C(/C)C(=O)NC2=CC(=O)c3c(c(O)c(C)c4c3C(=O)[C@@](C)(O/C=C/[C@H](O[C@H]3C[C@@H]5OCO[C@@H]5[C@@H](C)O3)[C@H]1C)O4)C2=O (some centres undefined) | > 64 | 16 (≈ 11.6 µM) | > 64 | 8 (≈ 5.8 µM) | 8 (≈ 5.8 µM) | > 64 |
| CC(=O)O[C@H]1[C@H](C)[C@H](O)[C@H](C)[C@@H](O)[C@@H](C(C)OC(=O)C(C)(C)CC(=O)N2CCN(c3cc4c(cc3F)c(=O)c(C(=O)O)cn4C3CC3)CC2)/C=C/C=C(/C)C(=O)NC2=CC(=O)c3c(c(O)c(C)c4c3C(=O)[C@@](C)(O/C=C/[C@H](O[C@H]3C[C@@H]5OCO[C@@H]5[C@@H](C)O3)[C@H]1C)O4)C2=O (some centres undefined) | > 64 | > 64 | > 64 | 32 (≈ 24.7 µM) | 16 (≈ 12.4 µM) | 23 (≈ 17.8 µM) |
| COc1c(N2CCCC(N(C)c3cc(O)c4nc5c6c7c8c(C)c(O)c6c(=O)c(c-5oc4c3)NC(=O)/C(C)=C\C=C\[C@H](C(C)OC(=O)C(C)(C)CC(=O)O)[C@H](O)[C@@H](C)[C@@H](O)[C@@H](C)[C@H](OC(C)=O)[C@H](C)[C@@H](O[C@H]3C[C@@H]4OCO[C@@H]4[C@@H](C)O3)/C=C/O[C@@](C)(O8)C7=O)C2)c(F)cc2c(=O)c(C(=O)O)cn(C3CC3)c12 (some centres undefined) | 64 (≈ 43.4 µM) | 16 (≈ 10.9 µM) | > 64 | 16 (≈ 10.9 µM) | 8 (≈ 5.43 µM) | 36 (≈ 24.4 µM) |
| COc1c(N2C[C@@H]3CCCN(C(=O)CC(C)(C)C(=O)OC(C)[C@H]4/C=C/C=C(/C)C(=O)NC5=CC(=O)c6c(c(O)c(C)c7c6C(=O)[C@@](C)(O/C=C/[C@H](O[C@H]6C[C@@H]8OCO[C@@H]8[C@@H](C)O6)[C@@H](C)[C@@H](OC(C)=O)[C@H](C)[C@H](O)[C@H](C)[C@H]4O)O7)C5=O)[C@@H]3C2)c(F)cc2c(=O)c(C(=O)O)cn(C3CC3)c12 (some centres undefined) | > 64 | > 64 | > 64 | 32 (≈ 23.4 µM) | 32 (≈ 23.4 µM) | 28 (≈ 20.5 µM) |
| CC(=O)O[C@H]1[C@H](C)[C@H](O)[C@H](C)[C@@H](O)[C@@H](C(C)OC(=O)C(C)(C)CC(=O)O)/C=C/C=C(/C)C(=O)Nc2c3oc4cc(N5Cc6cc(-c7ccc8c(=O)c(C(=O)O)cn(C9CC9)c8c7OC(F)F)ccc6[C@H]5C)cc(O)c4nc-3c3c4c(c(C)c(O)c3c2=O)O[C@](C)(O/C=C/[C@H](O[C@H]2C[C@@H]3OCO[C@@H]3[C@@H](C)O2)[C@H]1C)C4=O (some centres undefined) | 16 (≈ 10.6 µM) | 2 (≈ 1.32 µM) | > 64 | 1 (≈ 0.662 µM) | 1 (≈ 0.662 µM) | > 64 |
| COc1c(N2CCCC(N(C)C(=O)CC(C)(C)C(=O)OC(C)[C@H]3/C=C/C=C(/C)C(=O)NC4=CC(=O)c5c(c(O)c(C)c6c5C(=O)[C@@](C)(O/C=C/[C@H](O[C@H]5C[C@@H]7OCO[C@@H]7[C@@H](C)O5)[C@@H](C)[C@@H](OC(C)=O)[C@H](C)[C@H](O)[C@H](C)[C@H]3O)O6)C4=O)C2)c(F)cc2c(=O)c(C(=O)O)cn(C3CC3)c12 (some centres undefined) | > 64 | > 64 | > 64 | 16 (≈ 11.8 µM) | 32 (≈ 23.6 µM) | 23 (≈ 17 µM) |
| CO/N=C1\CN(c2nc3c(cc2F)c(=O)c(C(=O)O)cn3C2CC2)CC1CNC(=O)CC(C)(C)C(=O)OC(C)[C@H]1/C=C/C=C(/C)C(=O)NC2=CC(=O)c3c(c(O)c(C)c4c3C(=O)[C@@](C)(O/C=C/[C@H](O[C@H]3C[C@@H]5OCO[C@@H]5[C@@H](C)O3)[C@@H](C)[C@@H](OC(C)=O)[C@H](C)[C@H](O)[C@H](C)[C@H]1O)O4)C2=O (some centres undefined) | > 64 | > 64 | > 64 | 8 (≈ 5.91 µM) | 16 (≈ 11.8 µM) | > 64 |
| CNC1CCCN(c2c(F)cc3c(=O)c(C(=O)O)cn(C4CC4)c3c2OC)C1 (centres undefined) [BALOFLOXACIN] | 0.5 (≈ 1.28 µM) | 0.13 (≈ 0.334 µM) | 4 (≈ 10.3 µM) | 4 (≈ 10.3 µM) | 0.13 (≈ 0.334 µM) |  |
| N[C@@H]1CCCCN(c2c(F)cc3c(=O)c(C(=O)O)cn(C4CC4)c3c2Cl)C1 [BESIFLOXACIN] | 0.25 (≈ 0.635 µM) | 0.031 (≈ 0.0787 µM) | 0.5 (≈ 1.27 µM) | 0.5 (≈ 1.27 µM) | 0.031 (≈ 0.0787 µM) |  |
| O=C(O)c1cn(C2CC2)c2cc(N3CCNCC3)c(F)cc2c1=O [CIPROFLOXACIN] |  | 0.25 (≈ 0.754 µM) |  | 32 (≈ 96.6 µM) | 0.25 (≈ 0.754 µM) |  |
| C[C@H]1NCc2cc(-c3ccc4c(=O)c(C(=O)O)cn(C5CC5)c4c3OC(F)F)ccc21 [GARENOXACIN] | 0.016 (≈ 0.0375 µM) | 0.016 (≈ 0.0375 µM) | 0.5 (≈ 1.17 µM) | 0.5 (≈ 1.17 µM) | 0.016 (≈ 0.0375 µM) |  |
| COc1c(N2CCNC(C)C2)c(F)cc2c(=O)c(C(=O)O)cn(C3CC3)c12 (centres undefined) [GATIFLOXACIN] | 0.016 (≈ 0.0426 µM) | 0.063 (≈ 0.168 µM) | 2 (≈ 5.33 µM) | 2 (≈ 5.33 µM) | 0.063 (≈ 0.168 µM) |  |
| CO/N=C1\CN(c2nc3c(cc2F)c(=O)c(C(=O)O)cn3C2CC2)CC1CN (centres undefined) [GEMIFLOXACIN] | 0.0078 (≈ 0.02 µM) | 0.016 (≈ 0.0411 µM) | 1 (≈ 2.57 µM) | 1 (≈ 2.57 µM) | 0.016 (≈ 0.0411 µM) |  |
| COc1c(N2C[C@@H]3CCCN[C@@H]3C2)c(F)cc2c(=O)c(C(=O)O)cn(C3CC3)c12 [MOXIFLOXACIN] | 0.031 (≈ 0.0772 µM) | 0.016 (≈ 0.0399 µM) |  |  | 0.016 (≈ 0.0399 µM) |  |
| C[C@H]1COc2c(C3(N)CC3)c(F)cc3c(=O)c(C(=O)O)cn1c23 [PAZUFLOXACIN] | 0.016 (≈ 0.0503 µM) | 0.13 (≈ 0.408 µM) | 4 (≈ 12.6 µM) | 4 (≈ 12.6 µM) | 0.13 (≈ 0.408 µM) |  |
| N[C@@H]1[C@H]2CN(c3nc4c(cc3F)c(=O)c(C(=O)O)cn4-c3ccc(F)cc3F)C[C@@H]12 [TROVAFLOXACIN] | 0.0078 (≈ 0.0187 µM) | 0.016 (≈ 0.0384 µM) | 1 (≈ 2.4 µM) | 1 (≈ 2.4 µM) | 0.0078 (≈ 0.0187 µM) |  |
